DTT redox prof: compounds producing H2O2 with reducing agent – biochemical, NIH compound library profiling, artefact control for MLSCN library redox annotation, primary screen | DTT-dependent redox cycling H2O2, phenol red/HRP absorbance; 100% = 100 µM peroxide control, 0% = buffer | activation, % at 10 µM | actives 0.03% (n = 200,000) | AID 878;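 active = activation of at least 50% relative to the plate's high and low controls in the primary single-dose screen; inactive = activation below 50%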;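 also: compound incubated with DTT at 0.8 mM final as the reducing agent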
L major viab: Leishmania major promastigote growth inhibition; Leishmania major promastigotes, resazurin fluorescence viability; inhibition, % at 10 µM; actives 9% (n = 200,000); AID 1063; in the data active = inhibition above about 50%;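 also: promastigotes grown with compound for 44 hours at 28 °C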
MPTP block: inhibitors of mitochondrial permeability transition pore; isolated mouse mitochondria, Ca2+ swelling absorbance, 30 min; inhibition, % at 10 µM; actives 1.4% (n = 360,000); AID 602449;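 active = inhibition of 50% or more, scaled per plate between neutral and stimulator controls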
Lipid droplet: hepatic lipid droplet formation modulation; AML12 mouse hepatocytes, oleate lipid droplets, BODIPY imaging; inhibition, % at 6.5 µM; actives 0.4% (n = 240,000); AID 1656;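 active = lipid droplet intensity inhibited by at least 50%, with more than 500 cells counted; inconclusive = wells with under 300 cells, treated as cytotoxic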
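Assay system: AML12 hepatocytes (mouse) / Also added: 100 µM oleic acid challenge / Times: overnight treatment with compound plus oleate / Detection: high-content imaging of BODIPY-stained droplets and DAPI nuclei / Evaluation: % inhibition of lipid droplet signal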
T cruzi inh: blocks replication of Trypanosoma cruzi. T. cruzi beta-gal in NIH3T3, luminescence, 90 h. actives 1.4% (n = 300,000). inhibition, % (no concentration beside the values);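 active = mean inhibition across valid replicates above about 55%, limit read from the data; inconclusive = mean below that limit but half or more replicates reach it; inactive = mean below it, under half of replicates reach it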;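 also: signal also drops with host cell toxicity which is not excluded here; higher percent means less beta-gal luminescence so fewer parasites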
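System – NIH/3T3 host cells with β-galactosidase reporter T. cruzi · Doses – single 50 nL compound addition per well in DMSO · Reagent – 5000 T. cruzi trypomastigotes/well · Medium – Low-serum DMEM with 2% FBS · Timing – ≥90 h infection period, 3 h prior cell attachment · Evaluation – parasite load inhibition, % · Technique – GalScreen luminescence, 60 min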
Of the large screens only hits and unclear results are named; the others gave an inactive call; ! = not active in a repeat. This excerpt belongs to a sample that is enriched for hits.

N#Cc1ccc(C(=O)N/N=C/c2cn(CC(=O)O)c3ccccc23)c(F)c1	L major viab 58
CCS(=O)(=O)C1=NN2C(=N)/C(=C\c3ccc(SCc4ccco4)o3)C(=O)N=C2S1	none
CC(C)NC(=O)c1ccccc1NC(=O)/C=C/c1cccc([N+](=O)[O-])c1	none
C=C[C@]1(C)C[C@@H](OC(=O)CSCCN(CC)CC)[C@]2(C)C(C)CC[C@]3(CCC(=O)[C@H]32)[C@@H](C)[C@@H]1O (some centres not stated)	T cruzi inh 59! (no result: DTT redox prof, L major viab, Lipid droplet)
CCOC(=O)c1c(CSC(=N)N)n(C)c2cc(Br)c(OC(C)=O)cc12	none (no result: DTT redox prof, L major viab)
Cc1ccc(N2CCC(N3CCN(C4CCCCC4)C(CCO)C3)CC2)cc1 (configuration not stated)	L major viab 53.5
Cc1ccc([N+](=O)[O-])cc1NC(=O)CN(C1CCCCC1)S(=O)(=O)c1ccc(Cl)cc1	L major viab 73.3, T cruzi inh 59.0
Cc1cc(C)cc(NCc2cc(=O)oc3cc(-c4ccccc4)c(O)cc23)c1	none
CCN(CC)c1ccc(NC(=O)C2CC(=O)N(Cc3ccccc3)C2)cc1 (configuration not stated)	none
CNC(=S)N1CCN(CCNC2=CC(=O)CC(C)(C)C2)CC1	none
CCOC(=O)c1c(NC(=S)Nc2ccccc2)sc2c1CCN(CC)C2	L major viab 98.5 (no result: Lipid droplet)
COc1ccc(-c2cc(C(F)F)n3ncc(C(=O)N4CCc5ccccc54)c3n2)cc1	none
O=C(CSc1nncs1)NCc1ccc(F)cc1	none
O=C1Cc2cc([N+](=O)[O-])ccc2N1c1c(Cl)cccc1Cl	none (no result: DTT redox prof, L major viab)
CC1CCN(CC(=O)Nc2ccc(N3CCCCCC3)cc2)CC1	L major viab 78
CCOC(=O)N1CCC(N2CCCC(C(=O)c3ccc4cc(OC)ccc4c3)C2)CC1 (configuration not stated)	L major viab 97.7, T cruzi inh 56.3
Cc1c(NC(=O)Nc2ccc3c(c2)OCO3)cccc1[N+](=O)[O-]	none (no result: DTT redox prof, L major viab)
Cc1cc(SCC(=O)N/N=C/c2ccc(O)c(O)c2)c(C)cc1Br	L major viab 72
Cc1onc(-c2ccccc2)c1C(=O)NNC(=O)c1ccccc1	none (no result: DTT redox prof, L major viab, Lipid droplet, T cruzi inh)
CS(=O)(=O)N1CCC(C(=O)N2CCN(C(c3ccccc3)c3ccccc3)CC2)CC1	L major viab 67
COC(=O)c1sc(NC(=O)CCCn2nc([N+](=O)[O-])cc2C)c(C(=O)OC)c1C	none
Cc1ccc(NC(CC(=O)c2ccccc2)c2ccc(F)cc2)cc1 (configuration not stated)	none (no result: Lipid droplet)
O=C(/C=C/Sc1ccccc1)c1ccc(Cl)cc1	L major viab 92.0
COc1ccc(/C=N/Nc2cc(C)nc(-n3nc(C)cc3C)n2)c(OC)c1	L major viab 99
Cc1c(NC(=O)C(C)OC(=O)c2cccs2)c(=O)n(-c2ccccc2)n1C (configuration not stated)	none
COc1ccc(S(=O)(=O)N2CCCC2C(=O)Nc2nc3c(s2)CCCC3)cc1 (configuration not stated)	L major viab 90
CCC(=O)NC(=S)Nc1ccc(NC(=S)NC(=O)c2ccccc2)cc1	T cruzi inh 60.5
Cc1ccc2c(c1)cc(CN(Cc1cccnc1)C(=O)NCc1ccccc1)c1nnnn12	L major viab 100
Cc1cccc(OCC(O)Cn2c(=N)n(CCN3CCCCC3)c3ccccc32)c1 (configuration not stated)	L major viab 100.4 (no result: Lipid droplet)
COc1cccc(OCCCCN2CCCCC2)c1	L major viab 97
CCOc1ccc(NC(=O)CN2CCN(C3c4ccccc4-c4ccccc43)CC2)cc1	L major viab 90
CN(c1ccccc1)S(=O)(=O)c1ccc(C(=O)OCC(=O)NCc2ccco2)cc1	none
CCOc1cc(N2CCOCC2)c(OCC)cc1NC(=O)c1ccc2ccccc2n1	T cruzi inh 58.2
CCOC(=O)c1c(NC(=O)CN2CCCCC2)sc2c1CCCC2O (configuration not stated)	none (no result: Lipid droplet)
O=C(N/N=C/c1ccccn1)c1cc([N+](=O)[O-])cc([N+](=O)[O-])c1	L major viab 89
O=C1CN(C(=O)c2ccccc2Br)C(c2ccc(F)cc2)c2cc(F)ccc2N1 (configuration not stated)	none (no result: DTT redox prof, L major viab)
COc1ccc(C(=O)C2CCCN(Cc3ccc4nonc4c3)C2)cc1F (configuration not stated)	L major viab 90.6
COc1ccc2c(c1)sc1nc(=O)ccn12	none (no result: DTT redox prof, L major viab)
Cc1cccc(C)c1NC(=O)C[n+]1cc(-c2ccccc2)n2c1CCC2	none (no result: DTT redox prof, L major viab)
CCOc1cc(CNCCc2ccccc2)ccc1OCC(=O)NC(C)(C)C	L major viab 100
CCc1ccc2c(c1)C(c1ccc(N3CCOCC3)cc1)=NNC(c1ccncc1)=N2	L major viab 57, T cruzi inh 59
O=C(N1CCOCC1)N1CCN(CC(O)COc2ccc3ccccc3c2)CC1 (configuration not stated)	none
Cc1nc(SCc2cccnc2)[nH]c(=O)c1C	none (no result: DTT redox prof, L major viab)
CC(C)(C)c1nnc(N/N=C/c2ccccc2O)n(N)c1=O	L major viab 98
Cc1ccc(-n2c(C(C)C)nc3oc4ccccc4c(=O)c3c2=O)cc1	none (no result: DTT redox prof, L major viab)
O=C(COc1ncnc2c(Cl)cc(Cl)cc12)NCCC1=CCCCC1	L major viab 100
CCOC(=O)C1(Cc2ccccc2C(F)(F)F)CCN(Cc2ccon2)CC1	none (no result: DTT redox prof, L major viab)
Nc1[nH]n2c(=O)cc(-c3ccccc3)nc2c1N=Nc1ccccc1	L major viab 98.5 (no result: Lipid droplet)
CC(=O)N1c2ccccc2C(C)(c2ccccc2)CC1(C)C (configuration not stated)	none
Cc1c(Br)c([N+](=O)[O-])nn1CC(=O)NCCc1c[nH]c2ccccc12	L major viab 69
COc1ccc(C(=O)c2coc(-c3ccccc3C(=O)O)c2C(=O)O)cc1	none
CCOC(=O)C1=C(COC(=O)c2ccco2)NC(=O)NC1CC (configuration not stated)	none (no result: DTT redox prof, L major viab, Lipid droplet, T cruzi inh)
O=C(NCCCc1ccccc1)c1cncc(Br)c1	none (no result: DTT redox prof, L major viab)
COc1ccc2cc3cc(C(=O)NCCN4CCc5ccccc5C4)oc3nc2c1	L major viab 99 (no result: Lipid droplet)
COC(=O)c1c(NC(=O)C2CC(=O)NN2Cc2ccccc2)sc(C)c1C (configuration not stated)	L major viab 100.1 (no result: Lipid droplet)
Cc1cccc(C(=O)O/N=C/c2c(N3CCOCC3)n(C)c3ccccc23)c1	L major viab 99, T cruzi inh 73 (no result: MPTP block, Lipid droplet)
Fc1ccc(OCCOCCOc2cccc3[nH]ccc23)cc1	none
CCn1c(C)nc2cc(C(=O)NNC(=S)Nc3ccc(C)cc3)ccc21	none (no result: DTT redox prof, L major viab)
